We go through seven compounds from publication PMC8048816 (Angewandte Chemie (International Ed. in English), 2021).

Format in all cases: binding
The target in test [1] is T1, LecA (Pseudomonas aeruginosa, UniProt Q05097).
T1 sequence (Q05097 2-122 limits assumed): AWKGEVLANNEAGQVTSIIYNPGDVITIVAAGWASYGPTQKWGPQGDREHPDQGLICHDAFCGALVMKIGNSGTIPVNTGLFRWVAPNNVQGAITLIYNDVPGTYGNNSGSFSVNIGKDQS
As to conditions: for FP with 2ME Inhibition [%] at 4 mM / FP Inhibition [%] at 4 mM: 4 mM catechol, average and std. dev. of 3 experiments; for FP with 2ME Inhibition [%] at 4 mM: with 2-mercaptoethanol; for FP Inhibition [%] at 4 mM: without 2-mercaptoethanol. In short, it runs like this: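 Competitive fluorescence polarization assay measuring displacement of a Cy5-labelled galactoside probe from LecA. The Cy5 probe replaced an earlier fluorescein conjugate to avoid spectral overlap. Test compound at 4 mM, with or without 2-mercaptoethanol; some compounds at 25 % DMSO. Methyl α-D-galactoside as positive control. Percent inhibition given as average and std. dev. of 3 experiments.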

Test [2] concerns the target T1, LecA. The test is described as follows: thermal shift assay. As to conditions: change of LecA melting point, 4 mM test compound, average of two experiments.
In test [3] the target is T2, 5FW‐LecA (Pseudomonas aeruginosa, UniProt Q05097).
T2 sequence (Q05097 2-122 limits assumed): T1 sequence (Q05097 2-122 limits assumed)
Kind of test: protein-observed 19F. As to conditions: 1.5 mM catechol, 200 µM 5FW-LecA; n.s.=not significant.

Test [4] concerns the target T1, LecA. Kind of test: surface plasmon resonance. A digest of the protocol:
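Recombinant LecA was immobilized for SPR. Test compound was injected at two concentrations: 0.2 and 1 mM, or 0.2 and 0.5 mM for some compounds. Steady-state binding responses were read from sensorgrams. 0.1 mM pNPGal was injected as positive control to monitor LecA activity and normalize data. Kd came from multi-cycle kinetic analyses of prioritized compounds.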

Test [5] concerns the target Langerin ECD (Homo sapiens, UniProt Q9UJ71). Kind of test: 1H STD competition NMR with mannose. To be noted: 1 mM compound, 20 μM Langerin ECD, 100 mM D-mannose.
For test [6], the target named is human Langerin CRD (Homo sapiens, UniProt Q9UJ71, V278A). Kind of test: 1H-15N HSQC NMR. As to conditions: 1 mM compound, 100 μM Langerin CRD.
For test [7], the target named is T1, LecA. Kind of test: ligand-observed T1ρ relaxation NMR. As to conditions: for effect of excess Me‐α‐D‐Gal on T1ρ relaxation with LecA: displacement experiment; for T1ρ relaxation rate in presence of LecA: with vs without LecA.
Test [8] deals with T1, LecA. To be noted: read-out: inhibition at 3.3 mM. In short, it runs like this: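 Purchased virtual-screening hits from the NCI Diversity IV set, selected for structural diversity, were tested once at 3.3 mM. Assay: the established competitive fluorescence polarization assay, scoring displacement of a fluorescent galactoside ligand from LecA as percent inhibition.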
[9] abbreviates: read-out: FP Inhibition [%] at 4 mM.
Where [10] appears, read: read-out: FP with 2ME Inhibition [%] at 4 mM.

What is called inhibition is the relative decrease from the control value, in per cent. One may read the Kd as a measure of binding affinity in units of concentration. Read a low Kd as tighter binding.

Where two headings read alike, the source gives them in different places.

Sequence of human Langerin CRD (Q9UJ71 202-320 V278A): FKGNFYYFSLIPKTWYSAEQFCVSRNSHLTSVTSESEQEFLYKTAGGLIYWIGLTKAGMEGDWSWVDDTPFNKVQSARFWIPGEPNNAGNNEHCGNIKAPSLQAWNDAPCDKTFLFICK
Sequence of Langerin ECD (Q9UJ71 65-328 limits assumed): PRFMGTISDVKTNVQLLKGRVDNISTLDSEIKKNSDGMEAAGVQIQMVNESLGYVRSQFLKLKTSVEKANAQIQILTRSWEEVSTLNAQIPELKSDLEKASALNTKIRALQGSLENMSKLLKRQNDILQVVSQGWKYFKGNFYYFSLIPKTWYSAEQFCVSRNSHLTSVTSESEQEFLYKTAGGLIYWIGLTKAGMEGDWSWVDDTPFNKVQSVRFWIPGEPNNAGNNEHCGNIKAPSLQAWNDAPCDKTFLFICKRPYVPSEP

As to `Oc1ccccc1O` [Compound 1, catechol], in test [1], the “FP with 2ME Inhibition [%] at 4 mM” value is reported as “none” and the “FP Inhibition [%] at 4 mM” value is given as “inconcl”. In test [2], the “TSA ΔT [K]” value is given as −4.5 K. Moreover, the “PrOF NMR CSP of W42 [ppm]” value in test [3] was “n.s”.
In the case of `N#Cc1cccc(O)c1O` [Compound 3, 3‐cyano catechol], the inhibition at 4000 µM worked out at 23 ± 2% in test [1] (setting [9]) and 23% in test [1] (setting [10]). For the same compound, the “TSA ΔT [K]” value in test [2] is given as “+1.8 K”. Further, the Kd in test [4] amounted to 1110 ± 70 µM. In addition, the ligand efficiency in test [4] (from SPR Kd) is given as 0.40. Moreover, in test [3], the “PrOF NMR CSP of W42 [ppm]” value was 0.045 ppm. In addition, the “reduction in peak intensities in STD NMR spectra in presence of mannose” value in test [5] amounted to 65%. Moreover, the “chemical shift perturbations of Langerin CRD resonances” value in test [6] was “promoted chemical shift perturbations (CSPs)”.
`Cc1ccc(O)c(O)c1` [Compound 11, 4‐methyl catechol]: in test [1], the “FP with 2ME Inhibition [%] at 4 mM” value is listed as “none” and the “FP Inhibition [%] at 4 mM” value is given as “inconcl”. Further, the “TSA ΔT [K]” value in test [2] is listed as −11.0 K. For the same compound, the “PrOF NMR CSP of W42 [ppm]” value in test [3] is reported as “n.s”.
For the compound `CC(C)(C)c1ccc(O)c(O)c1` [Compound 13, 4‐tert‐butyl catechol], in test [1], the “FP with 2ME Inhibition [%] at 4 mM” value is “none” and the “FP Inhibition [%] at 4 mM” value is reported as “inconcl”. Further, in test [2], the “TSA ΔT [K]” value is recorded as −15.4 K. Moreover, the “PrOF NMR CSP of W42 [ppm]” value in test [3] was found to be 0.130 ppm. In test [7], the “effect of excess Me‐α‐D‐Gal on T1ρ relaxation with LecA” value is listed as “no significant effect” and the “T1ρ relaxation rate in presence of LecA” value is “much weaker”.
In the case of `CC(C)C(=O)c1ccc(O)c(O)c1` [Compound 21, 4‐isobutyryl catechol], the inhibition at 4000 µM in test [1] (setting [9]) worked out at 10 ± 2%. The inhibition at 4000 µM in test [1] (setting [10]) stood at 11 ± 2%. For the same compound, the inhibition at 3300 µM in test [8] is ~10%. Further, the “TSA ΔT [K]” value in test [2] is given as “+0.35 K”. Also, the “PrOF NMR CSP of W42 [ppm]” value in test [3] worked out at 0.08 ppm. For the same compound, in test [7], the “effect of excess Me‐α‐D‐Gal on T1ρ relaxation with LecA” value is “fully reversed to the free state” and the “T1ρ relaxation rate in presence of LecA” value is on record as “strongly increased”.
`O=C(c1ccccc1)c1ccc(O)c(O)c1` [Compound 23, 4‐benzoyl catechol]: the inhibition at 4000 µM in test [1] (setting [9]) stood at 39 ± 5%; in test [1] (setting [10]) it was 39%. Also, the “TSA ΔT [K]” value in test [2] was “+0.36 K”. Also, the “PrOF NMR CSP of W42 [ppm]” value in test [3] worked out at 0.110 ppm.
As for `O=C(c1ccc(Cl)cc1)c1ccc(O)c(O)c1` [Compound 24, 4‐parachlorobenzoyl catechol], the figures for the inhibition at 4000 µM in test [1] (setting [9]) and in test [1] (setting [10]) were 29 ± 3% and 22 ± 2%, respectively. In addition, in test [3], the “PrOF NMR CSP of W42 [ppm]” value is recorded as 0.185 ppm.
